UBC13 polyUb: blocks human UBC13 polyubiquitin chain formation; TR-FRET; 0.47% of 330,000 active; inhibition, % at 20 µM; P61088; in the data active means inhibition above about 45%, passing the limit was not always enough; inconclusive means no clear call, values can overlap the other calls
Target sequence (P61088 whole entry, looked up): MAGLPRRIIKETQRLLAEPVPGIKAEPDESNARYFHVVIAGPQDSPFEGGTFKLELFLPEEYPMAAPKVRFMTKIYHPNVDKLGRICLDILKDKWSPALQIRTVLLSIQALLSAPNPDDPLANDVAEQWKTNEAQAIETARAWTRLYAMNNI
pCIP destab: p/CIP protein destabilization. Q05BA5. F442A p/CIP-EGFP cells, EGFP fluorescence, 16 h. decrease of EGFP signal, % at 10 µM. 0.01% of 290,000 active. AID 1984;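 active means EGFP signal decrease of at least 30% at 10 µM or well 3 SD below plate mean, unless failing retest; inactive means the rest, including hits failing retest or dose response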
PP1 counter: counter-screen for PP5 inhibitors: inhibitors of human PP1-alpha. P62136. purified PP1alpha, OMFP fluorescence. inhibition, % at 6.7 µM. 0.9% of 320,000 active;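 active means inhibition above the mean inhibition of all tested compounds plus 3 SD, computed separately for each screening campaign, cut at about 15% in these data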
Target sequence (P62136 whole entry, looked up): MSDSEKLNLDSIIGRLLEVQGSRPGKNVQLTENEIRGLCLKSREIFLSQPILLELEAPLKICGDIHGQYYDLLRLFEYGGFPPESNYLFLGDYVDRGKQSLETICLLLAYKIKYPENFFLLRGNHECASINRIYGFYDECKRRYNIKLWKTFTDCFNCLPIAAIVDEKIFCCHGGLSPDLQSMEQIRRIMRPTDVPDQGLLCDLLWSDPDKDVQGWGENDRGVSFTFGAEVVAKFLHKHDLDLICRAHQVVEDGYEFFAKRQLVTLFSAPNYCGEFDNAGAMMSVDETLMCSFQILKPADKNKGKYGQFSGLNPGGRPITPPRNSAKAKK
AI-2 QS mod: modulators of Vibrio harveyi AI-2 quorum sensing system; 0.4% of 300,000 active; AID 2094; Vibrio harveyi JMH597 AI-2 luminescence/OD600 ratio, 9 h; active compounds read low; strain lacks LuxN and CqsS sensors; 0 = neutral-control median; activity change, % at 7.5 µM; in the data active means activity change below about -75%, passing the limit was not always enough; inconclusive means no clear call, values can overlap the other calls;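 further: luminescence divided by OD600 gain over 9 h not by final OD600 alone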
T cruzi repl: T. cruzi replication inhibition; T. cruzi beta-gal in NIH3T3, luminescence, 90 h; inhibition, % (test concentration not listed); 1.4% of 300,000 active; AID 1885;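 active means mean inhibition across valid replicates above about 55%, limit read from the data; inconclusive means mean below that limit but half or more replicates reach it; inactive means mean below it, under half of replicates reach it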;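 further: signal also drops with host cell toxicity which is not excluded here; 0% = plate median of DMSO wells and 100% = zero luminescence signal; higher percent means less beta-gal luminescence so fewer parasites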
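Test system: β-gal T. cruzi (Tulahuen C4) inside NIH/3T3 cells / Quantity: 5,000 cells/well / Measured by: luminescence from GalScreen with 0.05% NP40, read after 60 min / Medium: DMEM plus 2% FBS / Measure: parasite load inhibition, % / Reagent: Tulahuen C4 trypomastigotes, 5000/well / Schedule: co-culture of at least 90 h after 3 h attachment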
* hit, by the source's call; ? = inconclusive; nt = not tested or not shown. In the library only some 2.8% were active in any assay of this set; here they are far more common.

SMILES	UBC13 polyUb	pCIP destab	PP1 counter	AI-2 QS mod	T cruzi repl
COc1ccc(OCc2n(CC(=O)OC3CC(C)CCC3C(C)C)c3ccccc3[n+]2C)cc1 (stereo unspecified)	33	-34	16*	38	50
O=C(Cc1ccccc1[N+](=O)[O-])NNC(=O)c1cccs1	-7	nt	-1	nt	nt
CCn1cc(C(=O)O)c(=O)c2cc(F)c(N/N=C/c3ccccc3)cc21	-15	-11	16*	5	3
COC(=O)c1cc(NC(=O)CC2SC(=Nc3ccccc3)N(CCc3c[nH]c4ccccc34)C2=O)cc(C(=O)OC)c1 (stereo unspecified)	-10	-4	3	43	67*
COc1cccc(NC(=O)C(=O)NCCCN2CCCC2=O)c1	-2	nt	-6	30	18
Cc1ccc(C(=O)COC(=O)COc2ccccc2[N+](=O)[O-])s1	-3	nt	-5	nt	nt
Cc1cc(C)c2sc(N(CCCN(C)C)C(=O)CN3C(=O)c4ccccc4C3=O)nc2c1	20	-6	1	-7	51
CC(=O)c1ccc(S(=O)(=O)N2CCN(C(=O)CN3C(=O)NC4(CCCC4)C3=O)CC2)cc1	-1	nt	0	-7	2
COc1ccc(C(=O)c2cn[nH]c2-c2ccc(C)cc2O)cc1	10	5	-2	-86*	-5
O=C(Cn1cnc2ccccc2c1=O)Nc1ccc2c(c1)OCO2	-6	-5	0	-71	-3
CCN(Cc1ccccc1)C(c1ccc(C(F)(F)F)cc1)c1nnnn1C(C)(C)C (stereo unspecified)	1	nt	15*	-14	48
Cc1ccccc1OCCNC(=O)/C=C/c1ccc([N+](=O)[O-])cc1	-1	0	-2	0	23
CCN(CC(O)CON=C1c2ccccc2-c2ccccc21)S(=O)(=O)c1ccc(C)cc1 (stereo unspecified)	-6	-12	1	17	62*
COc1cc(NC(=O)c2cc(-c3ccc4c(c3)OCO4)on2)cc(OC)c1OC	5	1	-3	27	59*
CCCCN(C)CC(O)Cn1cc(/C=C/C(=O)c2ccc(OCC)cc2)c2ccccc21 (stereo unspecified)	26	-9	0	12	59*
Nc1ccc(N(c2ccccc2)c2ccc(N)cc2)cc1	-2	-6	17*	-12	58*
COc1cccc2sc(N3CCN(C(=O)c4ccc([N+](=O)[O-])o4)CC3)nc12	-8	nt	-4	21	26
Cc1cccc(C)c1NCc1nnc(SCC(=O)Nc2nc(-c3ccccc3)cs2)n1-c1ccccc1	-7	2	-1	33	12
Oc1ccc(-c2cc(-c3ccc(O)cc3)nc(-c3ccccc3)n2)cc1	34	-5	-2	19	55*
COc1cccc(NC(=O)C(Cc2ccccc2)n2cccc2)c1 (stereo unspecified)	19	-16	-1	16	-8
CCCCCCCCN1[C@@H](CC(=O)OCC)c2ccc(C(F)(F)F)cc2S1(=O)=O	18	nt	2	0	61*
Cc1cc(=O)[nH]c(N/N=C/c2c(O)n(-c3ccccc3)c(=O)c3ccccc23)n1	30	-8	17*	35	-3
O=C(Cn1nnc(-c2ccccc2)n1)NCc1ccco1	-5	3	-3	-18	-3
O=C(CCS(=O)(=O)c1ccc(Cl)cc1)Nc1ccc(N2CCOCC2)cc1	18	5	-9	17	-9
Cc1nn(-c2ccccc2)c2nc(C(F)F)cc(C(F)F)c12	43	nt	0	nt	nt
SMILES	UBC13 polyUb	pCIP destab	PP1 counter	AI-2 QS mod	T cruzi repl
CCOc1ccc(C(=O)NCC(=O)OCC(=O)N2CCCC2)cc1	0	13	-8	26	-20
CC(=O)Oc1ccc(Cl)cc1/C=C/c1ccc2ccccc2n1	11	-13	2	-9	-4
CC(C)c1ccc(NS(=O)(=O)c2ccc(Cl)nc2)cc1	7	-7	-4	-92*	13
Cc1cc(C)nc(/N=C(\N)Nc2ccc(SC(F)F)cc2)n1	6	-16	4	-2	6
COc1ccc(N2CCN(C(=O)c3ccc4c(c3)NC(=O)C(CSCc3c(F)cccc3Cl)N4)CC2)cc1 (stereo unspecified)	-9	-4	25*	11	-8
COc1cccc(CN(C)C(=O)c2ccc(NC(=O)CC3SC(N4CCCC4)=NC3=O)cc2)c1OC (stereo unspecified)	4	nt	0	19	6
O=[N+]([O-])c1ccc(S(=O)(=O)N2CCN(c3ccnc4cc(Cl)ccc34)CC2)cc1	-7	-14	17*	10	60*
COc1ccc(NC(=O)CN2C(=O)CSC(C)C2=O)c(OC)c1 (stereo unspecified)	-1	-3	-5	14	-6
c1ccc(OCCOCCN2CCc3ccccc3C2)cc1	4	3	-5	11	?
Cc1ccccc1SCC(=O)Nc1cc(C(F)(F)F)ccc1N1CCOCC1	-9	nt	5	39	65*
O=C(CNC(=O)c1ccccc1)N/N=C/c1ccc([N+](=O)[O-])s1	-23	-21	-1	-8	76*
CC(=O)N1CCN(c2ncnc3sc(-c4ccccc4)cc23)CC1	2	0	0	19	4
O=C(NC1CCCCCC1)c1c2c(nc3ccccc13)CCN(Cc1ccccc1)C2	12	1	2	8	31
CC(=O)Nc1ccc(NC(=O)c2cc[n+]([O-])cc2)cc1	-5	-5	-7	3	-12
CCCOc1cc(N(CC)CC)ccc1/C=C(/C#N)c1nc2ccc(C)cc2[nH]1	-227	-778	-1	37	64*
O=C(Cc1c(Cl)cccc1Cl)OCC(=O)N1CCN(C(=O)c2ccco2)CC1	4	6	-1	1	-6
Cc1cc(C)c(S(=O)(=O)c2ccccc2C)c(Cl)n1	-8	-17	0	10	55*
CCCOc1ccc(C(=O)NNC(=S)NC(=O)c2ccco2)cc1	-21	-8	6	?	?
Cc1ccc2c(c1)sc[n+]2Cc1ccccc1	16	-10	-2	-3	55*
COc1ccc(C2SCC(=O)N2Cc2ccccc2)cc1 (stereo unspecified)	2	9	0	-4	4
COc1cc(C(=O)NNC(=S)NC(=O)c2ccc(Cl)cc2)cc(OC)c1OC	-12	6	2	17	70*
O=C(Nc1ccc(Cl)cc1)[C@@H]1[C@@H]2C(=O)N(c3ccc4ccccc4c3)C(=O)[C@@H]2[C@H]2C=CC=NN21	-19	6	15*	15	5
Cc1cc(NC(=O)CSc2nc3cc(Cl)ccc3o2)no1	-2	2	5	31	-20
Cn1nc(C(=O)OCC(=O)NC2CCS(=O)(=O)C2)c2ccccc2c1=O (stereo unspecified)	-7	12	-8	27	-3
CCN(Cc1ccc(C#CCCO)cc1)CC1CCCN(CCc2cccc(F)c2)C1 (stereo unspecified)	-2	-13	2	15	64*
Cc1ccc(CN2CCN(Cc3ccc(-n4cccn4)cc3C)CC2CCO)cc1 (stereo unspecified)	-4	1	-8	15	62*
